Results reported in ChEMBL document CHEMBL1145471, “Small molecule regulators of autophagy identified by an image-based high-throughput screen” (Proc Natl Acad Sci U S A, 2007).
The source made the active and inactive calls. No cut-off for these calls is given here.

Experiments:
[1] = tested on: H4; test: Increase in ratio of light chain 3 subunit 2 to light chain 3 subunit 1 in human H4 cells at 3.9 uM after 4 hrs by Western blot; format: functional, cell-based
Outline: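 H4 cells were treated with each compound for 4 h, then lysed. Lysates were immunoblotted with anti-LC3 antibody, with actin as loading control. LC3II and LC3I bands were compared as an LC3II/LC3I ratio.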

[2] = tested on: H4; test: Increase in FYVE-RFP+ vesicle intensity per cell in human H4 cells after 2 hrs relative to control; format: functional; design: concentration or dose not given beside the values
Outline: (§1)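 H4 cells stably expressing FYVE-RFP (H4-FYVE), grown in DMEM with 10% FBS, penicillin/streptomycin and 2 mM L-glutamine at 37°C, 5% CO2, seeded in 96-well plates and exposed to compound. Fixed in 4% paraformaldehyde, nuclei stained with 3 μg/ml DAPI, FYVE-RFP+ vesicles quantified by high-throughput fluorescence microscopy against DMSO control. Triplicate wells, mean ± SD.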

[3] = tested on: H4; test: Increase in long-lived protein degradation in human H4 cells after 24 hrs relative to control; format: functional; design: concentration or dose not given beside the values
[4] = tested on: H4; test: Increase in long-lived protein degradation in human H4 cells after 1 hr relative to control; format: functional; design: concentration or dose not given beside the values
[5] = tested on: H4; test: Increase in FYVE-RFP+ vesicle intensity per cell in human H4 cells after 4 hrs relative to control; format: functional; design: concentration or dose not given beside the values; outline: as §1
[6] = tested on: H4; test: Induction of light chain 3-GFP level in human H4 cells at 3.9 uM after 24 hrs by high throughput fluorescence microscopy relative to control; format: functional
Outline: (§2)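 H4 cells stably expressing LC3-GFP, kept in DMEM/10% FBS at 37°C, 5% CO2, were seeded in 96-well plates and exposed to compound for 24 h. Cells were then fixed in 4% paraformaldehyde and stained with 3 μg/ml DAPI. Automated fluorescence microscopy scored the number, size and intensity of LC3-GFP spots. Values are percent of DMSO wells, in triplicate, mean ± SD. Rapamycin served as positive control.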

[7] = tested on: H4; test: Increase in long-lived protein degradation in human H4 cells after 2 hrs relative to control; format: functional; design: concentration or dose not given beside the values
[8] = target: T1, Serine/threonine-protein kinase mTOR (Homo sapiens, UniProt P42345); test: Effect on mTOR phosphorylation in human H4 cells at 3.9 uM after 4 hrs; format: cell-based
Outline: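 H4 cells exposed to compound for 4 h. Lysates analysed by Western blot with anti-phospho and anti-total mTOR antibodies, with actin as loading control. Rapamycin served as reference.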

[9] = tested on: H4; test: Increase in light chain 3-GFP+ autophagosome vesicle intensity per cell in human H4 cells at 3.9 uM after 24 hrs by high throughput fluorescence microscopy relative to control; format: functional
Outline: (§3)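 H4 cells stably expressing LC3-GFP, seeded in 96-well plates and exposed to compound for 24 h; fixed in 4% paraformaldehyde, nuclei stained with 3 μg/ml DAPI. Automated fluorescence microscopy scored number, size and intensity of LC3-GFP spots; values expressed relative to DMSO-treated wells, rapamycin positive control. Triplicate wells, mean ± SD; experiments repeated three times.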

[10] = tested on: H4; test: Increase in long-lived protein degradation in human H4 cells after 4 hrs relative to control; format: functional; design: concentration or dose not given beside the values
[11] = tested on: H4; test: Increase in light chain 3-GFP+ autophagosome vesicle area per cell in human H4 cells at 3.9 uM after 24 hrs by high throughput fluorescence microscopy relative to control; format: functional; outline: as §3
[12] = tested on: H4; test: Reduction of poly(Q) level in human H4 cells expressing EGFP-Q79-HA after 24 hrs; format: functional, cell-based
Outline: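 H4 cells were transiently transfected with an EGFP-Q79-HA expression vector. The medium was replaced 6 h after transfection and compounds were added. Poly(Q) was detected with anti-HA antibody.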

[13] = tested on: H4; test: Increase in FYVE-RFP+ vesicle intensity per cell in human H4 cells after 8 hrs relative to control; format: functional; design: concentration or dose not given beside the values; outline: as §1
[14] = tested on: H4; test: Increase in light chain 3-GFP+ autophagosome vesicle number per cell in human H4 cells at 3.9 uM after 24 hrs by high throughput fluorescence microscopy relative to control; format: functional; outline: as §2
[15] = tested on: H4; test: Increase in light chain 3-GFP+ autophagosome vesicle intensity per cell in human H4 cells at 4.9 uM after 24 hrs by high throughput fluorescence microscopy relative to control; format: functional; outline: as §3
[16] = target: T1, Serine/threonine-protein kinase mTOR; test: Effect on mTOR phosphorylation in human H4 cells at 4.9 uM after 4 hrs; format: cell-based
Outline: (§4)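 H4 cells treated with compound for 4 h; lysates analysed by Western blot using anti-phospho/non-phospho mTOR antibody, with actin as loading control; rapamycin used for comparison. Cells grown in DMEM with 10% FBS, penicillin/streptomycin, 2 mM L-glutamine at 37°C, 5% CO2.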

[17] = tested on: H4; test: Increase in light chain 3-GFP+ autophagosome vesicle number per cell in human H4 cells at 4.9 uM after 24 hrs by high throughput fluorescence microscopy relative to control; format: functional; outline: as §2
[18] = tested on: H4; test: Effect on FYVE-RFP+ vesicle intensity per cell in human H4 cells after 2 hrs relative to control; format: functional; design: concentration or dose not given beside the values; outline: as §1
[19] = tested on: H4; test: Effect on FYVE-RFP+ vesicle intensity per cell in human H4 cells after 8 hrs relative to control; format: functional; design: concentration or dose not given beside the values; outline: as §1
[20] = tested on: H4; test: Induction of light chain 3-GFP level in human H4 cells at 5.0 uM after 24 hrs by high throughput fluorescence microscopy relative to control; format: functional; outline: as §2
[21] = tested on: H4; test: Increase in ratio of light chain 3 subunit 2 to light chain 3 subunit 1 in human H4 cells at 4.9 uM after 4 hrs by Western blot; format: functional, cell-based
Outline: (§5)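 H4 cells were exposed to compound for 4 h, then lysed. Lysates were blotted with anti-LC3 antibody, with actin as loading control, and the LC3II/LC3I band ratio was taken.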

[22] = tested on: H4; test: Induction of light chain 3-GFP level in human H4 cells at 4.9 uM after 24 hrs by high throughput fluorescence microscopy relative to control; format: functional; outline: as §2
[23] = tested on: H4; test: Effect on FYVE-RFP+ vesicle intensity per cell in human H4 cells after 4 hrs relative to control; format: functional; design: concentration or dose not given beside the values; outline: as §1
[24] = tested on: H4; test: Increase in ratio of light chain 3 subunit 2 to light chain 3 subunit 1 in human H4 cells at 5.4 uM after 4 hrs by Western blot; format: functional, cell-based; outline: as §5
[25] = tested on: H4; test: Increase in light chain 3-GFP+ autophagosome vesicle number per cell in human H4 cells at 5.4 uM after 24 hrs by high throughput fluorescence microscopy relative to control; format: functional; outline: as §2
[26] = tested on: H4; test: Increase in light chain 3-GFP+ autophagosome vesicle area per cell in human H4 cells at 5.4 uM after 24 hrs by high throughput fluorescence microscopy relative to control; format: functional; outline: as §3
[27] = tested on: H4; test: Induction of light chain 3-GFP level in human H4 cells at 5.4 uM after 24 hrs by high throughput fluorescence microscopy relative to control; format: functional; outline: as §2
[28] = tested on: H4; test: Increase in light chain 3-GFP+ autophagosome vesicle intensity per cell in human H4 cells at 5.4 uM after 24 hrs by high throughput fluorescence microscopy relative to control; format: functional; outline: as §3
[29] = target: T1, Serine/threonine-protein kinase mTOR; test: Effect on mTOR phosphorylation in human H4 cells at 5.4 uM after 4 hrs; format: cell-based; outline: as §4
[30] = tested on: H4; test: Increase in light chain 3-GFP+ autophagosome vesicle area per cell in human H4 cells at 4.3 uM after 24 hrs by high throughput fluorescence microscopy relative to control; format: functional
Outline: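 H4 cells stably expressing LC3-GFP, seeded in 96-well plates and exposed to compound for 24 h; screening concentrations were 3–12 μM, with rapamycin 0.22 μM and bafilomycin A1 0.40 μM. Cells fixed in 4% paraformaldehyde and stained with 3 μg/ml DAPI. Number, size and intensity of LC3-GFP spots measured by high-throughput fluorescence microscopy and expressed as percent of DMSO-treated wells. Rapamycin was the positive control. Triplicate wells, mean ± SD; experiments repeated three times.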

[31] = tested on: H4; test: Increase in light chain 3-GFP+ autophagosome vesicle number per cell in human H4 cells at 4.3 uM after 24 hrs by high throughput fluorescence microscopy relative to control; format: functional
Outline: (§6)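 H4 cells stably expressing LC3-GFP were grown in DMEM with 10% FBS and 2 mM L-glutamine at 37°C, 5% CO2. They were exposed to each compound for 24 h, with DMSO as negative and rapamycin as positive control. Cells were then fixed in 4% paraformaldehyde and stained with 3 μg/ml DAPI. High-throughput fluorescence imaging scored LC3-GFP spot number, size and intensity, expressed relative to DMSO. Mean ± SD of triplicates; experiments repeated three times.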

[32] = tested on: H4; test: Increase in light chain 3-GFP+ autophagosome vesicle intensity per cell in human H4 cells at 4.3 uM after 24 hrs by high throughput fluorescence microscopy relative to control; format: functional; outline: as §6
[33] = tested on: H4; test: Induction of light chain 3-GFP level in human H4 cells at 4.3 uM after 24 hrs by high throughput fluorescence microscopy relative to control; format: functional
Outline: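 H4 cells stably expressing LC3-GFP, grown in DMEM with 10% FBS, penicillin/streptomycin and 2 mM L-glutamine at 37°C, 5% CO2. Cells were seeded in 96-well plates and exposed to library compounds at 3–12 μM for 24 h, then fixed in 4% paraformaldehyde and stained with 3 μg/ml DAPI. LC3-GFP spot number, size and intensity were measured by high-throughput fluorescence microscopy and expressed relative to DMSO. Triplicates, mean ± SD.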

COC(=O)C1=C(C)NC(C)=C(C(=O)OCCCN2CCC(c3ccccc3)(c3ccccc3)CC2)[C@H]1c1cccc([N+](=O)[O-])c1 [NIGULDIPINE]
Activity [1]: Active
Activity [2]: 147.18%
Activity [3]: 117.85%
Activity [4]: 71.65%
Activity [5]: 148.26%
Activity [6]: 132.78%
Activity [7]: 107.42%
Activity [8]: inactive
Activity [9]: 777.92%
Activity [10]: 105.68%
Activity [11]: 405.33%
Activity [12]: Dose-dependent effect
Activity [13]: 125.53%
Activity [14]: 282.89%

CN(C)C(=O)C(CCN1CCC(O)(c2ccc(Cl)cc2)CC1)(c1ccccc1)c1ccccc1 [LOPERAMIDE]
Activity [15]: 666.5%
Activity [3]: 139.19%
Activity [16]: inactive
Activity [4]: 78.7%
Activity [17]: 235.49%
Activity [18]: 115.39%
Activity [19]: 95.7%
Activity [7]: 122.1%
Activity [20]: 339.4%
Activity [21]: Active
Activity [22]: 126.76%
Activity [10]: 125.21%
Activity [12]: Dose-dependent effect
Activity [23]: 123.62%

O=c1[nH]c2ccccc2n1C1CCN(CCCC(c2ccc(F)cc2)c2ccc(F)cc2)CC1 [PIMOZIDE]
Activity [24]: Active
Activity [3]: 162.47%
Activity [25]: 218.96%
Activity [4]: 129.13%
Activity [26]: 290.43%
Activity [27]: 127.14%
Activity [18]: 94.42%
Activity [19]: 73.64%
Activity [7]: 155.8%
Activity [28]: 447.75%
Activity [29]: inactive
Activity [10]: 152.01%
Activity [12]: Dose-dependent effect
Activity [23]: 103.96%

COc1cc([C@@H]2c3cc4c(cc3[C@@H](O[C@@H]3O[C@@H]5CO[C@@H](C)O[C@H]5[C@H](O)[C@H]3O)[C@H]3COC(=O)[C@H]23)OCO4)cc(OC)c1O [ETOPOSIDE]
Activity [30]: 306.93%
Activity [31]: 275.6%
Activity [32]: 335.9%
Activity [33]: 48.17%
